A short description of test [1]: Binding affinity of compound was measured for bradykinin receptor in guinea pig ileum. In kind it is tissue-based, Cavia porcellus.
Test [2] in a line: Antagonistic activity of compound was measured for bradykinin receptor in guinea pig ileum. Type of test: functional, tissue-based. The conditions noted are these: Cavia porcellus, read-out: pA2 (converted). In outline:
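Guinea pig ileal longitudinal muscle strips, which express only B2 receptors. Cumulative bradykinin dose-response curves were run without and with increasing antagonist concentrations (0.1-0.3 μM), and antagonism was expressed as pA2. Agonist activity was also checked at concentrations up to 10 μM.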

Test [3] can be described thus: Antagonistic activity of compound was measured in SV-T2 cells. In kind it is functional, cell-based. As to conditions: Mus musculus, read-out: pA2 (converted). Summed up:
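SV-T2 fibroblasts, which express only B2 receptors. Antagonism of bradykinin-stimulated prostaglandin synthesis was measured and expressed as pA2. Agonist activity was also checked at concentrations up to 10 μM.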

A word on the Ki: it is the equilibrium dissociation constant of an inhibitor or competing ligand from its target. Read a high Ki as a looser hold on the target.

The compound `CCCO[C@@H]1C[C@@H](C(=O)N2Cc3ccccc3C[C@H]2C(=O)N[C@@H](CCCN=C(N)N)C(=O)O)N(C(=O)[C@H](CO)NC(=O)[C@@H](NC(=O)CNC(=O)[C@@H]2C[C@H](O)CN2C(=O)[C@@H]2CCCN2C(=O)[C@H](CCCN=C(N)N)NC(=O)[C@H](N)CCCN=C(N)N)c2cccs2)C1` registered a Ki in test [1] of 0.77 nM. The results for the Kb in test [2] and in test [3] were 24.5 nM and 1.58 nM, respectively.

Consider `CO[C@H]1C[C@@H](C(=O)N2Cc3ccccc3C[C@H]2C(=O)N[C@@H](CCCN=C(N)N)C(=O)O)N(C(=O)[C@H](CO)NC(=O)[C@@H](NC(=O)CNC(=O)[C@@H]2C[C@H](O)CN2C(=O)[C@@H]2CCCN2C(=O)[C@H](CCCN=C(N)N)NC(=O)[C@H](N)CCCN=C(N)N)c2cccs2)C1`, for which, in test [1], the Ki came to 102 nM. The results for the Kb in test [2] and in test [3] were 8910 nM and 251 nM, respectively.

With `NC(N)=NCCC[C@@H](N)C(=O)N[C@@H](CCCN=C(N)N)C(=O)N1CCC[C@H]1C(=O)N1C[C@H](O)C[C@H]1C(=O)NCC(=O)N[C@@H](Cc1ccccc1)C(=O)N[C@@H](CO)C(=O)N[C@H](Cc1ccccc1)C(=O)N[C@@H](Cc1ccccc1)C(=O)N[C@@H](CCCN=C(N)N)C(=O)O`, the Ki in test [1] was 57.9 nM. In addition, the Kb is 1510 nM in test [2] and 10 nM in test [3].

As to `CCCO[C@H]1C[C@@H](C(=O)N2Cc3ccccc3C[C@H]2C(=O)N[C@@H](CCCN=C(N)N)C(=O)O)N(C(=O)[C@H](CO)NC(=O)[C@@H](NC(=O)CNC(=O)[C@@H]2C[C@H](O)CN2C(=O)[C@@H]2CCCN2C(=O)[C@H](CCCN=C(N)N)NC(=O)[C@H](N)CCCN=C(N)N)c2cccs2)C1`, in test [1], the affinity corresponds to a Ki of 144 nM. Besides, the Kb is 5750 nM in test [2] and 158 nM in test [3].

For `CO[C@@H]1C[C@@H](C(=O)N2Cc3ccccc3CC2C(=O)N[C@@H](CCCN=C(N)N)C(=O)O)N(C(=O)[C@H](CO)NC(=O)[C@@H](NC(=O)CNC(=O)[C@@H]2C[C@H](O)CN2C(=O)[C@@H]2CCCN2C(=O)[C@H](CCCN=C(N)N)NC(=O)[C@H](N)CCCN=C(N)N)c2cccs2)C1` (stereo partly drawn), in test [1], affinity was put at a Ki of 2.12 nM. Also, the Kb was 186 nM in test [2] and 3.98 nM in test [3].

`CCCO[C@@H]1C[C@@H](C(=O)N2C3CCCCC3C[C@H]2C(=O)N[C@@H](CCCN=C(N)N)C(=O)O)N(C(=O)[C@H](CO)NC(=O)[C@@H](NC(=O)CNC(=O)[C@@H]2C[C@H](O)CN2C(=O)[C@@H]2CCCN2C(=O)[C@H](CCCN=C(N)N)NC(=O)[C@H](N)CCCN=C(N)N)c2cccs2)C1` (stereo partly drawn) showed a Ki in test [1] of 0.16 nM. Also, the Kb is 2.88 nM in test [2] and 0.251 nM in test [3].
